Results on 13 molecules are retold here after ChEMBL document CHEMBL1152271, “Interrogating the bioactive pharmacophore of the latrunculin chemotype by investigating the metabolites of two taxonomically unrelated sponges” (J Med Chem, 2008).

The test system of one experiment is HCT-116. The experiment in a line: Cytotoxicity against human HCT116 cells after 3 days by trypan blue assay. It is filed as functional, cell-based. The note with it: HCT-116, 72 h.
Experiment [1] has as its system MDA-MB-435. Nature of the experiment: Cytotoxicity against human MDA-MB-435 cells 48 hrs by SRB assay. The experiment is classed as functional, cell-based. The settings on record: MDA-MB-435, 48 h. Background: Sulforhodamine B stains cellular protein and so reports cell mass.
The test system of experiment [2] is A10. The experiment in a line: Disruption of microfilament in rat A10 cells at 5 uM after 18 hrs using DAPI staining by fluorescence microscopy.
The subject of experiment [3] is MDA-MB-435. Nature of the experiment: Ratio of IC50 for human MDA-MB-435 cells to IC50 for human HCT116 cells. It is filed as functional.
Experiment [4] relates to MC-38. Nature of the experiment: Cytotoxicity against mouse Colon 38 cells at 1.9 uM by disk diffusion soft agar colony formation assay. It is filed as functional. The settings on record: read-out: IZ. In a few lines: (§1)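 Soft agar disk diffusion colony formation assay with murine colon 38 cells, run alongside murine L1210 and CFU-GM. Compound adsorbed onto a disk at similar loadings across compounds. Read-out is the zone of inhibition (Z) in mm. Full method described previously.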

Experiment [5] deals with MC-38. Nature of the experiment: Cytotoxicity against mouse Colon 38 cells at 1.1 uM by disk diffusion soft agar colony formation assay. It is filed as functional. The settings on record: read-out: IZ. In a few lines: (§2)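 Disk diffusion soft-agar colony formation assay with murine colon 38 cells. The compound is adsorbed onto a disk at a concentration similar to the other compounds tested. The read-out is the zone of inhibition (Z), recorded in mm.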
(A growth-free zone around the sample is the usual read-out of agar diffusion tests.)

In experiment [6] the test system is MC-38. The experiment in a line: Cytotoxicity against mouse Colon 38 cells at 5.1 uM by disk diffusion soft agar colony formation assay. It is filed as functional. The settings on record: read-out: IZ. In outline: as §1
Experiment [7] has as its system MC-38. Nature of the experiment: Cytotoxicity against mouse Colon 38 cells at 3.5 uM by disk diffusion soft agar colony formation assay. The experiment is classed as functional. The note with it: read-out: IZ. In outline:
as §2

The subject of experiment [8] is A10. Nature of the experiment: Disruption of microfilament in rat A10 cells at 9 uM after 18 hrs using DAPI staining by fluorescence microscopy. It is filed as functional, cell-based.
Experiment [9] relates to MC-38. Nature of the experiment: Cytotoxicity against mouse Colon 38 cells at 4.0 uM by disk diffusion soft agar colony formation assay. The settings on record: read-out: IZ. It is filed as functional. In outline: as §2

Structures are written as SMILES. Activity calls are given as the source filed them. No cut-off for these calls is given here.

For orientation: IC50 means the concentration needed to halve the response being measured. Regarding `C/C1=C/C(=O)O[C@@H]2C[C@@H](CC[C@H](C)/C=C\CC1)O[C@@](O)([C@H]1CSC(=O)N1)C2` [16-EPI-LATRUNCULIN B], the IC50 in the experiment on HCT-116 came out at 38 µM; in the experiment with MDA-MB-435 [1], 17 µM. In addition, in the experiment on A10 [2], the outcome was Active. Moreover, the “Ratio IC50” value in the experiment on MDA-MB-435 [3] was determined as 0.5.
Turning to `C/C1=C/C(=O)O[C@@H]2C[C@@H](CC[C@H](C)/C=C\C=C\CC1)O[C@@](O)([C@@H]1CSC(=O)N1)C2` [LATRUNCULIN A], the IC50 in the experiment on HCT-116 came out at 1.1 µM; in the experiment on MDA-MB-435 [1], 2.8 µM. Further, the zone of inhibition at 1.9 µM with MC-38 [4] was 9 mm. Besides, in the experiment on A10 [2], the result was Active. Also, the “Ratio IC50” value in the experiment on MDA-MB-435 [3] is 2.5.
Turning to `CO[C@H]1/C=C\[C@@H](C)CC[C@@H]2C[C@H](C[C@](O)([C@@H]3CSC(=O)N3)O2)OC(=O)/C=C(/C)CC[C@@H]1O` [LATRUNCULOL B], the figures for the IC50 in the experiment with HCT-116 and in the experiment on MDA-MB-435 [1] were 2.1 µM and 4 µM, respectively. Further, the zone of inhibition at 1.1 µM in the experiment with MC-38 [5] came to 19.5 mm. Moreover, the result with A10 [2] was Active. Also, the “Ratio IC50” value with MDA-MB-435 [3] is listed as 1.9.
For `C/C1=C/C(=O)O[C@@H]2C[C@@H](CC[C@H](C)/C=C\CC1)O[C@@](O)([C@@H]1CSC(=O)N1)C2` [LATRUNCULIN B], the zone of inhibition at 5.1 µM in the experiment on MC-38 [6] stood at 13 mm. The IC50 is 7.1 µM in the experiment on HCT-116 and 4.8 µM in the experiment with MDA-MB-435 [1]. For the same molecule, the result with A10 [2] was Active. The “Ratio IC50” value in the experiment on MDA-MB-435 [3] amounted to 0.7.
Turning to `C/C1=C/C(=O)O[C@@H](CC(O)[C@@H]2CSC(=O)N2)C[C@H](O)CC[C@H](C)/C=C\CC1` (some centres undefined) [LATRUNCULIN C], the IC50 with HCT-116 was over 100 µM; in the experiment on MDA-MB-435 [1], 34.3 µM. In addition, the outcome in the experiment with A10 [2] was inactive. In the experiment with MDA-MB-435 [3], the “Ratio IC50” value was under 0.3.
For the molecule `C/C1=C/C(=O)O[C@@H]2C[C@@H](CC[C@H](C)/C=C\[C@H](O)[C@@H](O)CC1)O[C@@](O)([C@H]1CSC(=O)N1)C2` [18-EPI-LATRUNCULOL A], the zone of inhibition at 3.5 µM with MC-38 [7] was 17 mm. Further, the IC50 was 5.5 µM with HCT-116 and over 50 µM with MDA-MB-435 [1]. The outcome in the experiment on A10 [2] was inactive. Further, in the experiment with MDA-MB-435 [3], the “Ratio IC50” value was over 9.1.
Consider `C/C1=C/C(=O)O[C@@H]2C[C@@H](CC[C@H](C)/C=C\[C@H](O)[C@@H](O)CC1)O[C@@](O)([C@@H]1CSC(=O)N1)C2` [LATRUNCULOL A], for which the figures for the IC50 in the experiment on HCT-116 and in the experiment with MDA-MB-435 [1] were 0.48 µM and 2.1 µM, respectively. In addition, in the experiment with MC-38 [5], the zone of inhibition at 1.1 µM is 23.5 mm. Also, in the experiment with A10 [2], the result was Active. Moreover, the “Ratio IC50” value with MDA-MB-435 [3] worked out at 4.4.
On to `C/C1=C/C(=O)O[C@@H]2C[C@@H](CC[C@H](C)C(=O)/C=C/C(O)CC1)O[C@@](O)([C@@H]1CSC(=O)N1)C2` (some centres undefined), for which the IC50 in the experiment on HCT-116 is over 53 µM; in the experiment on MDA-MB-435 [1] it was 30.5 µM. The result with A10 [8] was inactive. Further, the “Ratio IC50” value in the experiment with MDA-MB-435 [3] was under 0.6.
Consider `C/C1=C/C(=O)O[C@@H]2C[C@@H](CC[C@H](C)/C=C\CC(=O)CC1)O[C@@](O)([C@@H]1CSC(=O)N1)C2` [LATRUNCULONE B], for which the IC50 with HCT-116 turned out to be 0.92 µM; in the experiment on MDA-MB-435 [1] it was 1 µM. Moreover, the zone of inhibition at 1.1 µM in the experiment with MC-38 [5] amounted to 19.5 mm. The result with A10 [2] was Active. Further, the “Ratio IC50” value with MDA-MB-435 [3] turned out to be 1.1.
Regarding `CO[C@]1([C@@H]2CSC(=O)N2)C[C@H]2C[C@@H](CC[C@H](C)/C=C\CC/C(C)=C\C(=O)O2)O1` [15-METHOXYLATRUNCULIN B], the values for the IC50 with HCT-116 and in the experiment with MDA-MB-435 [1] were 49 µM and 29.7 µM, respectively. Further, the result with A10 [2] was inactive. Further, in the experiment with MDA-MB-435 [3], the “Ratio IC50” value stood at 0.6.
For `C/C(=C/C(=O)O)CC/C=C\[C@@H](C)CC[C@@H]1CC=CC(=O)O1` [LATRUNCULEIC ACID], in that order: 48 µM, 26.1 µM, “inactive” and 0.5.
For `C/C1=C/C(=O)O[C@@H]2C[C@@H](CC[C@H](C)/C=C\[C@H](O)[C@H](O)CC1)O[C@@](O)([C@@H]1CSC(=O)N1)C2` [LATRUNCULOL C], in that order: over 53 µM, 11.9 µM, “Active” and under 0.2.
For `C/C1=C/C(=O)O[C@@H]2C[C@@H](CC[C@H](C)/C=C\[C@@H]3OC(C)(C)O[C@H]3CC1)O[C@@](O)([C@@H]1CSC(=O)N1)C2`, the IC50 was determined as 5.1 µM with HCT-116 and 7.9 µM in the experiment with MDA-MB-435 [1]. Also, the zone of inhibition at 4 µM in the experiment with MC-38 [9] amounted to 21 mm. Moreover, the outcome in the experiment on A10 [2] was Active. Besides, in the experiment with MDA-MB-435 [3], the “Ratio IC50” value was 1.5.
